Activity calls are given as the source filed them. The rule behind the calls is not given here.

Test [1] deals with MDA-MB-231. Briefly: Growth inhibition of human MDA-MB-231 cells after 48 hrs by MTT assay. The test is classed as functional, cell-based. The conditions noted are these: MDA-MB-231, 48 h. An outline of the steps:
(§1)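 MDA-MB-231 grown in DMEM, MCF-7 in MEM, each with 10% FBS, 37 °C, 5% CO2. Confluent cells exposed to compound, 0.195–100 μM, for 48 h. Then 2 mg/mL MTT for 4 h at 37 °C, formazan dissolved in DMSO, absorbance read at 490 nm. IC50 values are the mean of three independent experiments.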
(In general: Tetrazolium dyes change colour on reduction, which living cells bring about.)

For test [2], the system named is MCF7. Briefly: Growth inhibition of human MCF7 cells after 48 hrs by MTT assay. The format is functional, cell-based. The settings on record: MCF7, 48 h. A digest of the protocol:
as §1

Test [3] has as its target T1, Retinoic acid receptor RXR-alpha (Homo sapiens) (UniProt P19793).
T1 sequence (whole entry): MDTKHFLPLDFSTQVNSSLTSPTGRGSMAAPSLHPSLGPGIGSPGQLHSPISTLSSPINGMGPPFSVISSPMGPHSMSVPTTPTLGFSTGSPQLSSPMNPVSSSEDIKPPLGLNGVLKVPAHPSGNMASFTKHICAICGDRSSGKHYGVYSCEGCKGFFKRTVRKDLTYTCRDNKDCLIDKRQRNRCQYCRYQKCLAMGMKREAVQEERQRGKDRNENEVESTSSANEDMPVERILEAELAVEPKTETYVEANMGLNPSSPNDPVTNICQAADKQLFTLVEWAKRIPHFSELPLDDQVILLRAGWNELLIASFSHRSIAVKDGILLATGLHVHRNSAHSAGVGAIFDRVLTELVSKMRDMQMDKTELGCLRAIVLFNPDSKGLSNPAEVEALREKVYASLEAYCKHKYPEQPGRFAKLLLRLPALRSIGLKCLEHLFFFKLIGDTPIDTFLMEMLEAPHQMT
Briefly: Antagonist activity at Gal4-fused human RXRalpha LBD (unknown origin) assessed as inhibition of 9-cis-retinoic acid-induced transactivation at 1 to 50 uM after 18 hrs by cell-based dual luciferase reporter gene assay. An outline of the steps:
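Cells transfected with Gal4 reporter plus Gal4-RXRα/LBD plasmids for 24 h, then treated with compounds at 1, 10 and 50 µM in the presence of 9-cis-RA for 18 h. Firefly luciferase read from lysates, normalized to Renilla. A compound counted as antagonist when inhibition was dose-dependent.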

Test [4] addresses T1, Retinoic acid receptor RXR-alpha (Homo sapiens). Briefly: Inhibition of RXRalpha in human HeLa cells assessed as increase in PARP cleavage after 8 hrs by Immunoblotting analysis. The format is cell-based. An outline of the steps:
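HeLa cells in medium with 0% FBS treated with compounds, with or without TNF-α (20 ng/mL), for 8 h. PARP cleavage detected by immunoblot: 10% SDS-PAGE, nitrocellulose, 5% milk/TBST block, ECL detection. For the RXRα-dependence check, cells first got control or RXRα siRNA for 48 h, then compounds at 20 µM for 8 h.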
For orientation: A western blot detects proteins with antibodies after separation by electrophoresis.

Test [5] has the same target. Briefly: Inhibition of RXRalpha in human MCF7 cells assessed as increase in PARP cleavage after 12 hrs by Immunoblotting analysis. The format is cell-based. An outline of the steps: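 MCF-7 cells in medium with 0% FBS treated with compounds, with or without TNF-α (20 ng/mL), for 12 h. PARP cleavage read by immunoblot (10% SDS-PAGE, ECL). For the RXRα-dependence check, cells got control or RXRα siRNA for 48 h, then compounds at 30 µM for 12 h.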

The target of test [6] is T2, Retinoic acid receptor RXR-alpha (Homo sapiens, UniProt P19793).
T2 sequence (P19793 whole entry): T1 sequence (whole entry)
Briefly: Inhibition of 9-cis-retinoic acid competition binding to RXRalpha LBD (unknown origin) by fluorescence quenching method.

Test [7] addresses T1, Retinoic acid receptor RXR-alpha (Homo sapiens). Briefly: Inhibition of RXRalpha in human HeLa cells assessed as increase in PARP cleavage at 15 uM after 8 hrs in presence of TNFalpha by Immunoblotting analysis. The test is classed as cell-based. A digest of the protocol:
(§2)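 Cells kept in medium with 0% FBS and treated with compound together with TNF-α (20 ng/mL). Exposure was 8 h for HeLa and 12 h for MCF-7. PARP cleavage read by immunoblot: 10% SDS-PAGE, nitrocellulose, blocking in 5% milk/TBST, HRP secondary antibody, ECL.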

Test [8] has the same target. Briefly: Inhibition of RXRalpha in human MCF7 cells assessed as increase in PARP cleavage at 30 uM after 12 hrs in presence of TNFalpha by Immunoblotting analysis. The format is cell-based. An outline of the steps: as §2
Test [9] relates to HeLa. Briefly: Induction of apoptosis in human HeLa cells assessed as increase in PARP cleavage at 20 uM after 8 hrs in presence of RXRalpha siRNA by Immunoblotting analysis. The format is functional, cell-based. A digest of the protocol: (§3)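 Cells transfected (Lipofectamine 2000) with control or RXRα siRNA for 48 h. HeLa (MEM, 10% FBS) then given compound at 20 μM for 8 h; MCF-7 (MEM, 10% FBS) given 30 μM for 12 h. Lysates run on 10% SDS-PAGE, transferred to nitrocellulose, probed for PARP cleavage and detected by ECL.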

The subject of test [10] is MCF7. Briefly: Induction of apoptosis in human MCF7 cells assessed as increase in PARP cleavage at 30 uM after 12 hrs in presence of siRNA by Immunoblotting analysis. The test is classed as functional, cell-based. An outline of the steps:
as §3

`CC(C)c1ccc(/C=C2\C=C(CCc3nnn[nH]3)c3ccccc32)cc1`: the 50% inhibitory concentration (IC50) – broadly, the concentration that gives 50% inhibition – in test [1] was found to be 15.6 µM; in test [2] it was 41.8 µM.
Take `CC1=C(Cc2nnn[nH]2)c2ccccc2/C1=C\c1ccc(OC(F)(F)F)cc1`: the outcome in [3] was Active.
On to `CC1=C(Cc2nnn[nH]2)c2ccccc2/C1=C\c1ccc(C(C)C)cc1`, for which the figures for the IC50 in test [1] and in test [2] were 8.48 µM and 27.6 µM, respectively.
For `CC1=C(CCc2nnn[nH]2)c2ccccc2/C1=C\c1cccc(Cl)c1` the same measures were 24.7 µM and 45.6 µM.
For `CC1=C(Cc2nnn[nH]2)c2ccccc2/C1=C\c1ccc(C(C)(C)C)cc1`, in that order: 14.3 µM and 38.4 µM.
Take `CC(C)c1ccc(/C=C2\C=C(Cc3nnn[nH]3)c3ccccc32)cc1`: the result in test [3] was Active.
The same measure, in the same setting: next, `CC1=C(Cc2nnn[nH]2)c2ccccc2/C1=C\c1ccc(C(F)(F)F)cc1`: “Active”; `CSc1ccc(/C=C2/C(C)=C(CCc3nnn[nH]3)c3ccccc32)cc1`: “Active”.
In the case of `COc1ccc(/C=C2/C(C)=C(Cc3nnn[nH]3)c3ccccc32)cc1`, the half-inhibitory concentration (IC50) in test [1] worked out at 25.7 µM; in [2] it was 104 µM.
For `CC1=C(CCc2nnn[nH]2)c2ccccc2/C1=C\c1ccc(C(C)C)cc1`, in that order: 12.3 µM and 27 µM.
Regarding `CC1=C(CCc2nnn[nH]2)c2ccccc2/C1=C\c1cccc2ccccc12`, in [3], the result was Active. Further, the inhibition result in test [4] and in test [5] was “Dose-dependent effect” throughout.
`COc1ccc(/C=C2\C=C(Cc3nnn[nH]3)c3ccccc32)cc1`: the result in test [3] was Active.
Turning to `CC1=C(CCc2nnn[nH]2)c2ccccc2/C1=C\c1ccc(C(F)(F)F)cc1`, the IC50 was 22.1 µM in test [1] and 39.4 µM in [2].
For `CC1=C(Cc2nnn[nH]2)c2ccccc2/C1=C\c1cccs1`, in that order: 53.3 µM and 124 µM.
For `CC1=C(CC(=O)O)c2cc(F)ccc2/C1=C\c1ccc(C(C)C)cc1`, the equilibrium dissociation constant (Kd) – broadly, a measure of binding affinity in units of concentration – in test [6] is 2.38 µM.
Regarding `CC1=C(CCc2nnn[nH]2)c2ccccc2/C1=C\c1cccc(C(F)(F)F)c1`, the IC50 in test [1] stood at 15.6 µM; in test [2] it was 28.8 µM.
Turning to `CSc1ccc(/C=C2/C(C)=C(Cc3nnn[nH]3)c3ccccc32)cc1`, in [3], the outcome was Active.
Still for that read-out and setting: next, `CC1=C(Cc2nnn[nH]2)c2ccccc2/C1=C\c1cccc(C(F)(F)F)c1`: “Active”.
Turning to `CC1=C(CCc2nnn[nH]2)c2ccccc2/C1=C\c1ccc(OC(F)(F)F)cc1`, the IC50 in [1] worked out at 8.9 µM; in test [2], 17.3 µM. For the same molecule, the Kd in [6] worked out at 1.59 µM. In addition, the inhibition entry in test [4] and in test [5] was “Dose-dependent effect” throughout. Further, the inhibition entry in test [7] and in test [8] was “Active” in each case. Besides, the outcome in test [9] and in test [10] was inactive.
As for `COc1ccc(/C=C2/C(C)=C(CCc3nnn[nH]3)c3ccccc32)cc1`, the result in [3] was Active.
Regarding `CC1=C(Cc2nnn[nH]2)c2ccccc2/C1=C\c1ccccc1C(F)(F)F`, the IC50 in test [1] came out at 40.8 µM; in test [2] it was 62.3 µM.
For the molecule `CC1=C(CCc2nnn[nH]2)c2ccccc2/C1=C\c1ccccc1C(F)(F)F`, the outcome in test [3] was Active.
Still for that read-out and setting: next, `CC1=C(CCc2nnn[nH]2)c2ccccc2/C1=C\c1ccccc1Cl`: “Active”.
In the case of `CC(C)c1ccc(/C=C2/C=C(CC(=O)NO)c3cc(F)ccc32)cc1`, the IC50 worked out at 5 µM in test [1] and 20.8 µM in test [2]. The same molecule registered a Kd in test [6] of 1.13 µM. Also, the inhibition result in [7] and in [8] was “Active” throughout. In addition, the result in [9] and in [10] was inactive.
For the molecule `CC1=C(CCc2nnn[nH]2)c2ccccc2/C1=C\c1ccc(Cl)cc1`, the values for the IC50 in test [1] and in test [2] were 15.2 µM and 56.3 µM, respectively.
For `CC1=C(Cc2noc(=O)[nH]2)c2ccccc2/C1=C\c1ccc(C(C)C)cc1` the same measures were 9.04 µM and 23.8 µM.
For `CC1=C(CCc2nnn[nH]2)c2ccccc2/C1=C\c1ccc(C(C)(C)C)cc1` the same measures were 12.5 µM and 31.1 µM.

These data come from ChEMBL document CHEMBL4422640, “Design, synthesis and biological evaluation of tetrazole-containing RXRα ligands as anticancer agents” (Eur J Med Chem, 2019).
